ChEMBL document CHEMBL1128473, “[(Biaryloxy)alkyl]isoxazoles: picornavirus inhibitors” (J Med Chem, 1995)
≈ marks a conversion by molar mass, not a printed value.

How the values were obtained:
Human rhinovirus sp. = experiment: Concentration inhibiting 50% of the serotypes tested to 50% of the viral concentration of untreated controls following 72 hr of exposure; type: functional
Summary of the method: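 Tissue culture infectious dose (TCID50) assay against a panel of 10 human rhinovirus serotypes. For each serotype, the viral concentration was compared with untreated controls after 72 h of compound exposure. MIC50 is the compound concentration at which half of the serotypes tested are reduced to 50% of the untreated-control viral concentration.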

[1] = Metabolic stability expressed as half life values was monitored in vitro liver microsomal assay.; type: ADME, Microsome; conditions: liver microsomes

MIC50 (Human rhinovirus sp.) [µM] | half-life [1] [h] | SMILES
0.32 (≈ 0.109 µg/mL) |  | Cc1cc(CCCOc2c(C)cc(-c3cccc(F)c3)cc2C)on1
1.7 (≈ 0.662 µg/mL) |  | Cc1cc(CCCOc2c(C)cc(-c3ccc(C(F)(F)F)cc3)cc2C)on1
0.12 (≈ 0.0427 µg/mL) |  | Cc1cc(CCCOc2c(C)cc(-c3ccc(Cl)cc3)cc2C)on1
0.35 (≈ 0.128 µg/mL) |  | Cc1cc(CCCOc2c(C)cc(-c3cccc([N+](=O)[O-])c3)cc2C)on1
0.27 (≈ 0.0961 µg/mL) |  | Cc1cc(CCCOc2c(C)cc(-c3cccc(Cl)c3)cc2C)on1
0.28 (≈ 0.0984 µg/mL) |  | COc1ccc(-c2cc(C)c(OCCCc3cc(C)no3)c(C)c2)cc1
0.23 (≈ 0.0772 µg/mL) | > 3.33 | Cc1cccc(-c2cc(C)c(OCCCc3cc(C)no3)c(C)c2)c1
0.66 (≈ 0.241 µg/mL) |  | Cc1cc(CCCOc2c(C)cc(-c3ccc(N(C)C)cc3)cc2C)on1
0.16 (≈ 0.0514 µg/mL) | > 3.33 | Cc1cc(CCCOc2c(C)cc(-c3ccccc3)cc2C)on1
0.77 (≈ 0.26 µg/mL) |  | Cc1cc(CCCOc2c(C)cc(-c3ccc(O)cc3)cc2C)on1
